# Laboratory results: ChEMBL document CHEMBL2375313, “Synthesis, in vitro antitumor evaluation and DNA-binding study of novel tetrahydroquinolines and some derived tricyclic and tetracyclic ring systems” (Eur J Med Chem, 2013)
# How the values were obtained:
# Assay type in all cases: functional
# [1] = test system: SK-MEL-5; test: Cytotoxicity against human SK-MEL-5 cells assessed as growth inhibition at 10 uM after 48 hrs by sulphorhodamine B assay; settings: SK-MEL-5, 48 h, read-out: GI
# Outline: (§1)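 NCI-60 one-dose screen per the NCI Drug Evaluation Branch protocol. Cells given a single 10 µM concentration with 48 h continuous exposure. Growth estimated by sulphorhodamine B protein assay. Result expressed as percentage growth inhibition relative to untreated growth.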
# [2] = test system: HL-60(TB); test: Cytotoxicity against human HL-60(TB) cells assessed as growth inhibition at 10 uM after 48 hrs by sulphorhodamine B assay; settings: HL-60, 48 h, read-out: GI
# Outline: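 NCI-60 one-dose primary screen run to the Drug Evaluation Branch protocol. Cells are exposed to a single 10 µM concentration for 48 h continuously, and growth is read by SRB protein assay. Data are reported as percent growth of treated cells, expressed as % growth inhibition.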
# [3] = test system: SK-MEL-2; test: Cytotoxicity against human SK-MEL-2 cells assessed as growth inhibition at 10 uM after 48 hrs by sulphorhodamine B assay; settings: SK-MEL-2, 48 h, read-out: GI; outline: as §1
# [4] = test system: UO-31; test: Cytotoxicity against human UO31 cells assessed as growth inhibition at 10 uM after 48 hrs by sulphorhodamine B assay; settings: UO-31, 48 h, read-out: GI; outline: as §1
# [5] = test system: SF-268; test: Cytotoxicity against human SF268 cells assessed as growth inhibition at 10 uM after 48 hrs by sulphorhodamine B assay; settings: SF-268, 48 h, read-out: GI; outline: as §1
# [6] = test system: MCF7; test: Cytotoxicity against human MCF7 cells assessed as growth inhibition at 10 uM after 48 hrs by sulphorhodamine B assay; settings: MCF7, 48 h, read-out: GI; outline: as §1
# [7] = Cytotoxicity against human EKVX cells assessed as growth inhibition at 10 uM after 48 hrs by sulphorhodamine B assay; settings: read-out: GI; outline: as §1
# [8] = test system: NCI-H23; test: Cytotoxicity against human NCI-H23 cells assessed as growth inhibition at 10 uM after 48 hrs by sulphorhodamine B assay; settings: NCI-H23, 48 h, read-out: GI; outline: as §1
# [9] = test system: HCT-15; test: Cytotoxicity against human HCT15 cells assessed as growth inhibition at 10 uM after 48 hrs by sulphorhodamine B assay; settings: HCT-15, 48 h, read-out: GI; outline: as §1
# [10] = test system: SNB-19; test: Cytotoxicity against human SNB19 cells assessed as growth inhibition at 10 uM after 48 hrs by sulphorhodamine B assay; settings: SNB-19, 48 h, read-out: GI; outline: as §1
# [11] = test system: CCRF-CEM; test: Cytotoxicity against human CCRF-CEM cells assessed as growth inhibition at 10 uM after 48 hrs by sulphorhodamine B assay; settings: read-out: GI; outline: as §1
# [12] = test system: MDA-MB-468; test: Cytotoxicity against human MDA-MB-468 cells assessed as growth inhibition at 10 uM after 48 hrs by sulphorhodamine B assay; settings: MDA-MB-468, 48 h, read-out: GI; outline: as §1
# [13] = test system: U-251; test: Cytotoxicity against human U251 cells assessed as growth inhibition at 10 uM after 48 hrs by sulphorhodamine B assay; settings: U-251, 48 h, read-out: GI; outline: as §1
# [14] = test system: DU-145; test: Cytotoxicity against human DU145 cells assessed as growth inhibition at 10 uM after 48 hrs by sulphorhodamine B assay; settings: DU-145, 48 h, read-out: GI; outline: as §1
# [15] = test system: SR; test: Cytotoxicity against human SR cells assessed as growth inhibition at 10 uM after 48 hrs by sulphorhodamine B assay; settings: read-out: GI; outline: as §1
# [16] = test system: RXF 393; test: Cytotoxicity against human RXF393 cells assessed as growth inhibition at 10 uM after 48 hrs by sulphorhodamine B assay; settings: RXF 393, 48 h, read-out: GI; outline: as §1
# [17] = test system: K562; test: Cytotoxicity against human K562 cells assessed as growth inhibition at 10 uM after 48 hrs by sulphorhodamine B assay; settings: K562, 48 h, read-out: GI; outline: as §1
# [18] = test system: UACC-62; test: Cytotoxicity against human UACC62 cells assessed as growth inhibition at 10 uM after 48 hrs by sulphorhodamine B assay; settings: UACC-62, 48 h, read-out: GI; outline: as §1
# [19] = test system: IGROV-1; test: Cytotoxicity against human IGROV1 cells assessed as growth inhibition at 10 uM after 48 hrs by sulphorhodamine B assay; settings: IGROV-1, 48 h, read-out: GI; outline: as §1
# [20] = test system: MDA-MB-435; test: Cytotoxicity against human MDA-MB-435 cells assessed as growth inhibition at 10 uM after 48 hrs by sulphorhodamine B assay; settings: MDA-MB-435, 48 h, read-out: GI; outline: as §1
# [21] = test system: SK-OV-3; test: Cytotoxicity against human SKOV3 cells assessed as growth inhibition at 10 uM after 48 hrs by sulphorhodamine B assay; settings: SK-OV-3, 48 h, read-out: GI; outline: as §1
# [22] = test system: HT-29; test: Cytotoxicity against human HT-29 cells assessed as growth inhibition at 10 uM after 48 hrs by sulphorhodamine B assay; settings: HT-29, 48 h, read-out: GI; outline: as §1
# [23] = test system: T47D; test: Cytotoxicity against human T47D cells assessed as growth inhibition at 10 uM after 48 hrs by sulphorhodamine B assay; settings: read-out: GI; outline: as §1
# [24] = test system: NCI/ADR-RES; test: Cytotoxicity against human NCI/ADR-RES cells assessed as growth inhibition at 10 uM after 48 hrs by sulphorhodamine B assay; settings: read-out: GI; outline: as §1
# [25] = test system: OVCAR-4; test: Cytotoxicity against human OVCAR4 cells assessed as growth inhibition at 10 uM after 48 hrs by sulphorhodamine B assay; settings: OVCAR-4, 48 h, read-out: GI; outline: as §1
# [26] = test system: RPMI-8226; test: Cytotoxicity against human RPMI8226 cells assessed as growth inhibition at 10 uM after 48 hrs by sulphorhodamine B assay; settings: RPMI-8226, 48 h, read-out: GI; outline: as §1
# [27] = test system: SNB-75; test: Cytotoxicity against human SNB75 cells assessed as growth inhibition at 10 uM after 48 hrs by sulphorhodamine B assay; settings: SNB-75, 48 h, read-out: GI; outline: as §1
# [28] = test system: HCT-116; test: Cytotoxicity against human HCT116 cells assessed as growth inhibition at 10 uM after 48 hrs by sulphorhodamine B assay; settings: HCT-116, 48 h, read-out: GI; outline: as §1
# [29] = test system: HOP-92; test: Cytotoxicity against human HOP92 cells assessed as growth inhibition at 10 uM after 48 hrs by sulphorhodamine B assay; settings: HOP-92, 48 h, read-out: GI; outline: as §1
# [30] = test system: LOX IMVI; test: Cytotoxicity against human LOXIMVI cells assessed as growth inhibition at 10 uM after 48 hrs by sulphorhodamine B assay; settings: read-out: GI; outline: as §1
# [31] = test system: SF-295; test: Cytotoxicity against human SF295 cells assessed as growth inhibition at 10 uM after 48 hrs by sulphorhodamine B assay; settings: SF-295, 48 h, read-out: GI; outline: as §1
# [32] = test system: OVCAR-5; test: Cytotoxicity against human OVCAR5 cells assessed as growth inhibition at 10 uM after 48 hrs by sulphorhodamine B assay; settings: OVCAR-5, 48 h, read-out: GI; outline: as §1
# [33] = test system: PC-3; test: Cytotoxicity against human PC3 cells assessed as growth inhibition at 10 uM after 48 hrs by sulphorhodamine B assay; settings: PC-3, 48 h, read-out: GI; outline: as §1
# [34] = test system: NCI-H522; test: Cytotoxicity against human NCI-H522 cells assessed as growth inhibition at 10 uM after 48 hrs by sulphorhodamine B assay; settings: NCI-H522, 48 h, read-out: GI; outline: as §1
# [35] = test system: M14; test: Cytotoxicity against human M14 cells assessed as growth inhibition at 10 uM after 48 hrs by sulphorhodamine B assay; settings: M14, 48 h, read-out: GI; outline: as §1
# [36] = test system: A498; test: Cytotoxicity against human A498 cells assessed as growth inhibition at 10 uM after 48 hrs by sulphorhodamine B assay; settings: A498, 48 h, read-out: GI; outline: as §1
# [37] = test system: ACHN; test: Cytotoxicity against human ACHN cells assessed as growth inhibition at 10 uM after 48 hrs by sulphorhodamine B assay; settings: read-out: GI; outline: as §1
# [38] = test system: MOLT-4; test: Cytotoxicity against human MOLT4 cells assessed as growth inhibition at 10 uM after 48 hrs by sulphorhodamine B assay; settings: MOLT-4, 48 h, read-out: GI; outline: as §1
# [39] = test system: CAKI-1; test: Cytotoxicity against human Caki1 cells assessed as growth inhibition at 10 uM after 48 hrs by sulphorhodamine B assay; settings: CAKI-1, 48 h, read-out: GI; outline: as §1
# [40] = test system: A549; test: Cytotoxicity against human A549 cells assessed as growth inhibition at 10 uM after 48 hrs by sulphorhodamine B assay; settings: A549, 48 h, read-out: GI; outline: as §1
# [41] = test system: Hs-578T; test: Cytotoxicity against human Hs578T cells assessed as growth inhibition at 10 uM after 48 hrs by sulphorhodamine B assay; settings: read-out: GI; outline: as §1
structure (smiles),measurement,setting,value
CC1CCCc2c1nc(NC(=S)NC(=O)c1ccccc1)c(C#N)c2-c1ccc(Cl)cc1 (configuration not stated),inhibition of growth at 10 µM,[1],17.7%
same,inhibition of growth at 10 µM,[2],30%
same,inhibition of growth at 10 µM,[3],10.3%
same,inhibition of growth at 10 µM,[4],33.2%
same,inhibition of growth at 10 µM,[5],< 10%
same,inhibition of growth at 10 µM,[6],12.1%
same,inhibition of growth at 10 µM,[7],16.7%
same,inhibition of growth at 10 µM,[8],10%
same,inhibition of growth at 10 µM,[9],11.6%
same,inhibition of growth at 10 µM,[10],14.1%
same,inhibition of growth at 10 µM,[11],27.6%
same,inhibition of growth at 10 µM,[12],14.5%
same,inhibition of growth at 10 µM,[13],20%
same,inhibition of growth at 10 µM,[14],< 10%
same,inhibition of growth at 10 µM,[15],< 10%
same,inhibition of growth at 10 µM,[16],< 10%
same,inhibition of growth at 10 µM,[17],36.3%
same,inhibition of growth at 10 µM,[18],25.3%
same,inhibition of growth at 10 µM,[19],32%
same,inhibition of growth at 10 µM,[20],< 10%
same,inhibition of growth at 10 µM,[21],20%
same,inhibition of growth at 10 µM,[22],< 10%
same,inhibition of growth at 10 µM,[23],38.8%
same,inhibition of growth at 10 µM,[24],< 10%
same,inhibition of growth at 10 µM,[25],21.4%
same,inhibition of growth at 10 µM,[26],55%
same,inhibition of growth at 10 µM,[27],15.7%
same,inhibition of growth at 10 µM,[28],20%
same,inhibition of growth at 10 µM,[29],38.2%
same,inhibition of growth at 10 µM,[30],11.1%
same,inhibition of growth at 10 µM,[31],17.2%
same,inhibition of growth at 10 µM,[32],< 10%
same,inhibition of growth at 10 µM,[33],20.3%
same,inhibition of growth at 10 µM,[34],27.5%
same,inhibition of growth at 10 µM,[35],< 10%
same,inhibition of growth at 10 µM,[36],39%
same,inhibition of growth at 10 µM,[37],14%
same,inhibition of growth at 10 µM,[38],31%
same,inhibition of growth at 10 µM,[39],22.5%
same,inhibition of growth at 10 µM,[40],16%
same,inhibition of growth at 10 µM,[41],13.8%
CC1CCCc2c1nc1[nH]c(=O)nc(N)c1c2-c1ccc(Cl)cc1 (configuration not stated),inhibition of growth at 10 µM,[1],< 10%
same,inhibition of growth at 10 µM,[2],24.6%
same,inhibition of growth at 10 µM,[3],< 10%
same,inhibition of growth at 10 µM,[4],10%
same,inhibition of growth at 10 µM,[5],< 10%
same,inhibition of growth at 10 µM,[6],< 10%
same,inhibition of growth at 10 µM,[7],< 10%
same,inhibition of growth at 10 µM,[8],10%
same,inhibition of growth at 10 µM,[9],10%
same,inhibition of growth at 10 µM,[10],16.6%
same,inhibition of growth at 10 µM,[11],< 10%
same,inhibition of growth at 10 µM,[12],10%
same,inhibition of growth at 10 µM,[13],10.2%
same,inhibition of growth at 10 µM,[14],14%
same,inhibition of growth at 10 µM,[15],< 10%
same,inhibition of growth at 10 µM,[16],< 10%
same,inhibition of growth at 10 µM,[17],36.4%
same,inhibition of growth at 10 µM,[18],25.4%
same,inhibition of growth at 10 µM,[19],< 10%
same,inhibition of growth at 10 µM,[20],< 10%
same,inhibition of growth at 10 µM,[21],< 10%
same,inhibition of growth at 10 µM,[22],< 10%
same,inhibition of growth at 10 µM,[23],29.5%
same,inhibition of growth at 10 µM,[24],< 10%
same,inhibition of growth at 10 µM,[25],13.6%
same,inhibition of growth at 10 µM,[26],23%
same,inhibition of growth at 10 µM,[27],11%
same,inhibition of growth at 10 µM,[28],14%
same,inhibition of growth at 10 µM,[29],27.7%
same,inhibition of growth at 10 µM,[30],< 10%
same,inhibition of growth at 10 µM,[31],< 10%
same,inhibition of growth at 10 µM,[32],< 10%
same,inhibition of growth at 10 µM,[33],12.7%
same,inhibition of growth at 10 µM,[34],12.9%
same,inhibition of growth at 10 µM,[35],< 10%
same,inhibition of growth at 10 µM,[36],< 10%
same,inhibition of growth at 10 µM,[37],< 10%
same,inhibition of growth at 10 µM,[38],< 10%
same,inhibition of growth at 10 µM,[39],< 10%
same,inhibition of growth at 10 µM,[40],11.5%
same,inhibition of growth at 10 µM,[41],19.4%
